Reference: ChEMBL document CHEMBL3352269, “Discovery of 2-Pyridylpyrimidines as the First Orally Bioavailable GPR39 Agonists” (ACS Med Chem Lett, 2014)
pEC50: −log10 of the molar value. The source made the active and inactive calls. The rule behind the calls is not given here.

Key:
[1] = target: T1, G-protein coupled receptor 39 (Homo sapiens, UniProt O43194); experiment: Agonist activity at human GPR39 expressed in HEK293 cells by IP1 assay; assay type: functional, cell-based
T1 sequence (O43194 whole entry): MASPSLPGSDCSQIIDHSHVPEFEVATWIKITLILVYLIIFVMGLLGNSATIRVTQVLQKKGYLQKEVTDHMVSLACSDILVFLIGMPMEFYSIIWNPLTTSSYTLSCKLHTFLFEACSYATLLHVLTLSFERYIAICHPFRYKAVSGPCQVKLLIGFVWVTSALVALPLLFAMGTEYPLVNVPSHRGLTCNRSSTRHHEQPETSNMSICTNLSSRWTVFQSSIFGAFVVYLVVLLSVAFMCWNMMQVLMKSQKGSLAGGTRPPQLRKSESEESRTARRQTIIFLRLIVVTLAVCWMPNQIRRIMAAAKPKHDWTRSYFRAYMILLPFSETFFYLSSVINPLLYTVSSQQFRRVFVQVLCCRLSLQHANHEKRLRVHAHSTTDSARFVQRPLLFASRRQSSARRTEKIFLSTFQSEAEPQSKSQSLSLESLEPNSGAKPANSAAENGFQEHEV
Outline: (§1)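 Gαq signalling read as inositol-1-phosphate (IP1) accumulation in HEK293 cells overexpressing human, mouse or rat GPR39. EC50 taken from an 11-point dose–response curve run in triplicate. Replicates range from 1 to 4, with standard deviation where available.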

[2] = target: T2, G-protein coupled receptor 39 (Mus musculus, UniProt Q5U431); experiment: Agonist activity at mouse GPR39 expressed in HEK293 cells by IP1 assay; assay type: functional, cell-based; outline: as §1
T2 sequence (Q5U431 whole entry): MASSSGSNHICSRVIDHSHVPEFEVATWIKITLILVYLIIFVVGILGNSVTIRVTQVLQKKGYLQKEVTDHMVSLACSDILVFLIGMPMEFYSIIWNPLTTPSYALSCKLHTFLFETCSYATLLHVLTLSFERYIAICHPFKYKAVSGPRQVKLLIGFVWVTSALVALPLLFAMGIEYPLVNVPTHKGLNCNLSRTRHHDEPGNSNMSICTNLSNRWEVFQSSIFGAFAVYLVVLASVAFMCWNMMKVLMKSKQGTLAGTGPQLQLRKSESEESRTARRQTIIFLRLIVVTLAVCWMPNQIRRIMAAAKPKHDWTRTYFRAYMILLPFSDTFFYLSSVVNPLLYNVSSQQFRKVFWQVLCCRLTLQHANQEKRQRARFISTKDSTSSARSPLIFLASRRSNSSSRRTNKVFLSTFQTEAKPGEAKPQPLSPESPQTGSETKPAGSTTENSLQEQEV

[3] = Hepatic clearance in rat liver microsomes; assay type: ADME
Outline: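 Predicted hepatic clearance calculated from intrinsic clearance in rat liver microsomes.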

[4] = Oral bioavailability in Sprague-Dawley rat at 3 mg/kg; assay type: ADME, organism-based; settings: in vivo
Outline: (§2)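 Sprague–Dawley rats received a single iv dose of 1 mg/kg, with clearance measured, or an oral dose of 3 mg/kg, with bioavailability (F) measured.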

[5] = Clearance in Sprague-Dawley rat at 1 mg/kg, iv administered as single dose; assay type: ADME, organism-based; set-up: dose 1 mg/kg, route intravenous; settings: in vivo; outline: as §2
[6] = target: T1, G-protein coupled receptor 39; experiment: Agonist activity at human GPR39 by IP1 assay; assay type: functional; outline: as §1
[7] = target: T3, Protein Gpr39 (Rattus norvegicus, UniProt A6QR73); experiment: Agonist activity at rat GPR39 by IP1 assay; assay type: functional; outline: as §1
T3 sequence (A6QR73 whole entry): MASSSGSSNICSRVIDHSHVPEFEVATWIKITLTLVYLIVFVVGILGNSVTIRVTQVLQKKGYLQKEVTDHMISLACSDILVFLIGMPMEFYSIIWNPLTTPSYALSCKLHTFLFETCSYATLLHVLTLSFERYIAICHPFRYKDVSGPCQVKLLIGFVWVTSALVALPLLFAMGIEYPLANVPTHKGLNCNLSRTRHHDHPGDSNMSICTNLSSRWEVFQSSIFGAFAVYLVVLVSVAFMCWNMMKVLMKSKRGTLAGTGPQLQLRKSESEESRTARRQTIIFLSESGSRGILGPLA

[8] = Aqueous solubility at pH 6.8; assay type: physicochemical
[9] = target: T2, G-protein coupled receptor 39; experiment: Agonist activity at mouse GPR39 by IP1 assay; assay type: functional; outline: as §1
[10] = Oral bioavailability in Sprague-Dawley rat at 5 mg/kg; assay type: ADME, organism-based; settings: in vivo
Outline: (§3)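 Sprague–Dawley rats received a single iv dose of 2 mg/kg or an oral dose of 5 mg/kg. Vehicle was 10% NMP, 30% PEG200 and 5% Solutol in water. Clearance was taken from the iv arm and bioavailability from the oral arm.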

[11] = Clearance in Sprague-Dawley rat at 2 mg/kg, iv administered as single dose; assay type: ADME, organism-based; set-up: dose 2 mg/kg, route intravenous; settings: in vivo; outline: as §3
[12] = target: T4, G-protein coupled receptor 39 (Homo sapiens) (UniProt O43194); experiment: Agonist activity at human GPR39 expressed in HEK293 cells by cAMP assay relative to forskolin; assay type: functional, cell-based
T4 sequence (whole entry): T1 sequence (O43194 whole entry)
Outline: (§4)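 cAMP accumulation (Gαs signalling) in HEK293 cells overexpressing human GPR39. Dose–response curve run in triplicate, 1–16 replicates. EC50 derived from the curve. Percent efficacy is expressed relative to the cAMP response to 25 μM forskolin.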

[13] = Induction of GLP1 secretion in mouse STC1 cells incubated for 2 hrs by fluorescent bead based ELISA method; assay type: functional, cell-based; settings: STC-1, 2 h
Outline: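 Mouse enteroendocrine STC-1 cells, which express endogenous GPR39, were assayed for GLP-1 secretion over a dose–response run in triplicate. Maximal activity is expressed as fold increase in GLP-1 over the DMSO control.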

[14] = target: T3, Protein Gpr39; experiment: Agonist activity at rat GPR39 expressed in HEK293 cells by IP1 assay; assay type: functional, cell-based; outline: as §1
[15] = Protection against cytokine-induced cell death in rat INS-1E cells assessed as caspase 3/7 activity; assay type: functional, cell-based
Outline: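 Rat insulinoma INS-1E cells (beta-cell phenotype) were treated with cytokines to induce cell death. Caspase 3/7 activity was the read-out. Dose–response run in triplicate.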

[16] = target: T1, G-protein coupled receptor 39; experiment: Agonist activity at human GPR39 expressed in HEK293 cells by cAMP assay; assay type: functional, cell-based; outline: as §4
[17] = Plasma concentration in C57BL/6 mouse at 30 mg/kg, po concurrently dosed with 3 mg/kg, po DPP4 inhibitor PKF275-055 followed by glucose challenge after 1 hr post drug dose; assay type: ADME, organism-based
Outline: (§5)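 Male C57BL/6 mice were dosed orally with compound together with a DPP-IV inhibitor. After 1 h they were challenged with oral glucose at 3 g/kg. Active GLP-1 and plasma exposure were measured 30 min later. One-way ANOVA with Dunnett's post-test against the vehicle group.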

[18] = Permeability from apical to basolateral side in human Caco2 cells; assay type: ADME, cell-based; settings: Caco-2, read-out: permeability
[19] = tested on: Mus musculus; experiment: Increase in GLP1 level in C57BL/6 mouse at 30 mg/kg, po concurrently dosed with 3 mg/kg, po DPP4 inhibitor PKF275-055 followed by glucose challenge after 1 hr post drug dose; assay type: functional; outline: as §5
[20] = target: T4, G-protein coupled receptor 39 (Homo sapiens); experiment: Agonist activity at human GPR39 expressed in HEK293 cells in presence of sub-EC50 dose of zinc chloride by IP1 assay; assay type: functional, cell-based

Row | SMILES | pEC50 [1] | pEC50 [2] | CLhep predicted [3] | further results
1 | CNc1nc(NCC2CC2)cc(-c2ccccn2)n1 | 6.79 | 6.94 | – | –
2 | CNc1nc(NC2(c3ccc(Cl)cc3)CCC2)cc(-c2ccccn2)n1 | 7.60 | 7.47 | > 52.3 mL/min/kg | –
3 | CNc1nc(NCc2ccc(S(C)(=O)=O)cc2)cc(-c2ccccn2)n1 | 7.44 | 6.73 | 34.1 mL/min/kg | bioavailability [4]: 45%; clearance [5]: 18 mL/min/kg
4 | CNc1nc(NCC2CCCCC2)cc(-c2ccccn2)n1 | 7.96 | 8.00 | – | –
5 | Cc1nc(NCc2ccc(Cl)cc2)cc(-c2ccccn2)n1 | 7.09 | 7.77 | > 52.3 mL/min/kg | –
6 | CNc1nc(NCc2ccncc2)cc(-c2ccccn2)n1 | 7.06 | 6.52 | – | –
7 | c1ccc(-c2cc(NCC3CC3)ncn2)nc1 | 4.66 | 5.00 | – | –
8 | CN(C)c1nc(NCC2CC2)cc(-c2ccccn2)n1 | < 4.60 | 5.17 | – | –
9 | O=S(=O)(NC[C@H]1CC[C@H](CNc2nc(NC3CC3)cc(-c3ccccn3)n2)CC1)c1cccc(F)c1 | – | – | 51.2 mL/min/kg | pEC50 [6]: 6.69; pEC50 [7]: 7.92; solubility [8]: < 5 µM; pEC50 [9]: 8.40
10 | O=S(=O)(NC[C@H]1CC[C@H](CNc2cc(-c3ccccn3)nc(NC3CC3)n2)CC1)c1cccc(F)c1 | – | – | – | pEC50 [6]: 7.96; pEC50 [7]: 9.00; pEC50 [9]: 8.52; bioavailability [10]: 25%; clearance [11]: 42 mL/min/kg
11 | CNc1nc(NCc2ccc(NC(C)=O)cc2)cc(-c2ccccn2)n1 | 8.30 | 8.70 | 35.9 mL/min/kg | Efficacy [12]: 48%; pEC50 [13]: 5.36; pEC50 [14]: 8.70; pEC50 [15]: 5.92; pEC50 [16]: 6.26
12 | COCCNc1nc(NCC2CC2)cc(-c2ccccn2)n1 | 5.66 | 5.00 | – | –
13 | CNc1nc(NCc2ccc(NS(C)(=O)=O)cc2)cc(-c2ccccn2)n1 | 8.52 | 8.10 | 33.6 mL/min/kg | Efficacy [12]: 55%; pEC50 [13]: 5.89; concentration at 1 h [17]: 2000 nM; Papp A→B [18]: 6.9 ×10⁻⁶ cm/s; pEC50 [14]: 8.52; pEC50 [15]: 6.40; fold change (FC) [19]: <2; pEC50 [16]: 6.74
14 | CNC(=O)c1ccc(CNc2cc(-c3ccccn3)nc(NC)n2)cc1 | 7.52 | 8.10 | 31.9 mL/min/kg | –
15 | [Cl-].[Cl-].[Zn+2] [ZINC CHLORIDE] | – | – | – | Efficacy [12]: 48%; pEC50 [14]: 5.39; pEC50 [16]: 5.44
16 | FC(F)(F)Oc1ccc(CNc2nc(NCC3CC3)cc(-c3ccccn3)n2)cc1 | 6.22 | 7.66 | – | –
17 | CNc1nc(NCc2ccc(Cl)cc2Cl)cc(-c2ccccn2)n1 | 9.10 | 9.30 | > 52.3 mL/min/kg | –
18 | O=S(=O)(NC[C@H]1CC[C@H](CNc2cc(-c3ccccn3)nc(NCC3CC3)n2)CC1)c1ccc(F)cc1 | – | – | – | Activity [20]: Active
19 | CNc1nc(NCc2ccc(NC(C)=O)cc2F)cc(-c2ccccn2)n1 | 9.00 | – | 25.9 mL/min/kg | Efficacy [12]: 55%; pEC50 [13]: 6.70; pEC50 [14]: 9.22; pEC50 [15]: 7.40; pEC50 [16]: 6.46
20 | CNc1nc(NCc2ccc(OC(F)(F)F)cc2)cc(-c2ccccn2)n1 | 7.89 | 8.15 | > 52.3 mL/min/kg | –
21 | CC(C)(C)CNc1nc(NCC2CC2)cc(-c2ccccn2)n1 | 5.30 | 5.82 | – | –
22 | CNc1nc(NCc2ccc(Cl)cc2)cc(-c2ccccn2)n1 | 7.82 | 8.52 | – | –
23 | CNc1nc(NCC(C)(C)C)cc(-c2ccccn2)n1 | 7.14 | 6.44 | – | –
24 | FC(F)(F)CNc1nc(NCc2ccc(Cl)cc2)cc(-c2ccccn2)n1 | 7.22 | 9.00 | > 52.3 mL/min/kg | –
25 | CNc1nc(Nc2ccc(N(C)C(C)=O)cc2)cc(-c2ccccn2)n1 | 5.93 | 5.58 | – | –
